High-throughput results: PubChem, Johns Hopkins Ion Channel Center
MrgX1 PAM: allosterically activates human MrgX1 receptor signaling; Q96LB2; MrgX1-HEK293, Fluo-4 calcium flux, FDSS; active compounds read high; B-score at 10 µM; hit rate 0.63% among 310,000;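 active means plate-corrected calcium response at least 3 library SD above typical, normal starting fluorescence, not activating the receptor alone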;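 further: compound read alongside a low EC10 to EC30 dose of BAM8-22 agonist; peak minus trough fluorescence over baseline measured at the second addition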
Target sequence (Q96LB2 whole entry, looked up): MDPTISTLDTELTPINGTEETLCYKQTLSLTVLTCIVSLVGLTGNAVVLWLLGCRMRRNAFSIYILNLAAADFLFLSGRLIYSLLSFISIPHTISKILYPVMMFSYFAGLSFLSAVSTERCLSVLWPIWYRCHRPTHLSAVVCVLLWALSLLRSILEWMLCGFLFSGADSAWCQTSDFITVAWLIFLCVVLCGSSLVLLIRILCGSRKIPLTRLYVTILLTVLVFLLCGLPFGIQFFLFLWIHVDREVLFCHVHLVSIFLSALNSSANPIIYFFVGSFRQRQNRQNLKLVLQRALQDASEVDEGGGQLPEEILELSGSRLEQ
RGS4 act: RGS4 potentiation or activation | HEK293 M3R/inducible RGS4, carbachol calcium flux Fluo4; active compounds read low | B-score at 10 µM | hit rate 0.92% among 310,000 | AID 463111;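 active means B-score of the integrated calcium signal more than 4 SD below the library mean, with starting fluorescence not abnormally high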;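 further: negative B-score means reduced calcium response which marks RGS4 activation or potentiation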
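test system = M3R-expressing HEK293 line, RGS4 induced by doxycycline | probe or stimulus = carbachol at ECmax as muscarinic agonist stimulus | timing = dye loading 30 min 37 °C, buffer rest 30 min RT | signal = calcium dye Fluo4 fluorescence | evaluation = B score from integrated fluorescence ratio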
RGS4 block: human RGS4 inhibition. B-score at 10 µM. P49798. hit rate 0.45% among 310,000. HEK293 M3R/RGS4 inducible, Fluo-4 calcium flux; active compounds read high; triggered by carbachol at its EC20. AID 463165;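 active means B-score, a plate-corrected calcium signal, over three deviations above library mean, with baseline fluorescence within five deviations of library mean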;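 further: RGS4 expression induced by doxycycline in cells with stable M3 receptor; B-score is computed from the integrated fluorescence ratio over baseline after carbachol; higher B-score means a larger calcium signal and so more RGS4 inhibition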
Target sequence (P49798 whole entry, looked up): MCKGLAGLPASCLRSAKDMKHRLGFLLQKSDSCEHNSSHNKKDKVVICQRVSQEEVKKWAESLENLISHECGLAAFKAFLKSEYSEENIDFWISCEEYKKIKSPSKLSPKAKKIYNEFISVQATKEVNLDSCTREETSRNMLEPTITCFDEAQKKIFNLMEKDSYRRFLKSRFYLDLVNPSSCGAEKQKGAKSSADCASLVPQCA
MrgX1 antagonist: human MrgX1 receptor antagonism, primary screen. B-score at 10 µM. hit rate 1.3% among 310,000. MRGX1-HEK293 calcium flux, Fluo-4, BAM8-22 antagonism; active compounds read low. AID 588676;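 active means calcium-response B-score plate-corrected more than 3 library SD below zero, starting fluorescence within 5 deviations, no agonist response on first addition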;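 further: peak minus trough fluorescence over baseline after final BAM8-22 challenge near maximal dose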
MrgX1 ag: agonists of human MrgX1 receptor | Q96LB2 | MrgX1-HEK293 cells, Fluo-4 calcium fluorescence, agonist mode; active compounds read high | B-score at 10 µM | hit rate 0.44% among 310,000;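 active means calcium response B-score plate-corrected fluorescence ratio at least 3 library SD, with starting fluorescence B-score inside 5 SD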
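Material: MrgX1-expressing HEK293 cells / Dosing: compound as first of three additions / Incubation: overnight seeding, then 1 h dark dye loading / Signal: Fluo-4 NW calcium fluorescence / Evaluation: B-scored fluorescence response ratio / Benchmarks: positive and negative control wells on each plate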
MrgX1 antag conf: human MrgX1 receptor antagonism, re-confirmation screen | shares compounds with MrgX1 antagonist | MrgX1-HEK293, BAM8-22 calcium flux, Fluo-4; active compounds read low | remaining BAM8-22 calcium response % of control (active compounds read low), % at 10 µM | hit rate 19% among 2,300 | AID 602420;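 active means remaining agonist calcium response no higher than 100% minus 3 SD of agonist-only control wells, with starting fluorescence near control levels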;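 further: agonist BAM8-22 given at a near maximal EC90 to ECmax level; peak minus minimum fluorescence divided by baseline after agonist addition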
HEK293 Ca flux: MrgX1 antagonist counter-screen hit in parental HEK293 cells; shares compounds with MrgX1 antagonist; Fluo-4 calcium fluorescence, FDSS; fluorescence ratio F(max-min)/F0 at 10 µM; hit rate 2% among 4,000;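 active means duplicate-averaged calcium fluorescence ratio at least three times the standard deviation of buffer wells, a nonspecific response in parental cells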
HEK293 Ca counter: activity in parental HEK293 cells without MrgX1 | shares compounds with MrgX1 antagonist | parental HEK293 calcium flux, Fluo-4 fluorescence ratio; active compounds read high | fluorescence ratio F(max-min)/F0 at 10 µM | hit rate 0.4% among 4,000 | AID 624114;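 active means calcium fluorescence ratio, averaged over duplicates, at least 3 SD of the buffer-well ratio, meaning a nonspecific response in receptor-free cells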;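 further: untransfected parental HEK293 lacking MrgX1 used as counterscreen for MrgX1 allosteric activators; fluorescence change taken during the second addition on a kinetic imager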
HEK293 Ca cntr2: activity in parental HEK293 cells lacking MrgX1 receptor; shares compounds with MrgX1 antagonist; Fluo-4 calcium fluorescence (FDSS); active compounds read high; fluorescence ratio F(max-min)/F0 at 10 µM; hit rate 8.7% among 4,000; AID 624115;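 active means calcium fluorescence ratio at least three times the spread of buffer wells, meaning a non-specific response in parental cells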
An asterisk follows results filed as active; i = inactive; . = no result given. Most compounds without a hit are left out; they make up all but 3.5% or so of the library.

SMILES	MrgX1 PAM	RGS4 act	RGS4 block	MrgX1 antagonist	MrgX1 ag	MrgX1 antag conf	HEK293 Ca flux	HEK293 Ca counter	HEK293 Ca cntr2
O=C(Nc1ccc(N2C(=O)C3C4C=CC(C4)C3C2=O)cc1)Nc1nncs1 (stereo not given)	i	i	i	-4.63*	i	i	i	i	i
Cc1ccc(NC(=S)NCCSc2ccc(Cl)cc2)c(C)c1	i	i	i	-6.34*	i	i	i	i	i
COc1ccc(NC(=O)c2ccc(Cl)c(S(=O)(=O)N3CCc4ccccc4C3)c2)cn1	i	i	i	-5.53*	i	38.2%*	i	i	i
CCc1cc2ccccc2nc1SCC(=O)N1CCN(C(=O)c2ccco2)CC1	.	i	i	.	.	.	.	.	.
COc1cc(O)c2c(c1)OC(C)(C)CC2=O	i	i	i	-10.4*	i	i	i	i	i
CCOC(=O)N1CCN(Cc2cc(=O)oc3ccc(Cl)cc23)CC1	i	i	i	i	i	.	.	.	.
COc1cccc(NS(=O)(=O)c2c(C)cc(C)cc2C)c1	i	i	i	-5.16*	i	i	i	i	i
CCN1CCN(C(=O)C2COc3ccccc3O2)CC1 (stereo not given)	i	i	i	i	i	.	.	.	.
CCOC(=O)c1ccc(NC(=O)/C=C/c2cccs2)cc1	i	i	i	i	i	.	.	.	.
CCOc1ccccc1N(CC(=O)OC)S(C)(=O)=O	i	i	i	-6.16*	i	i	i	i	i
O=C(NC(NC(=S)Nc1cc(Cl)ccc1Cl)C(Cl)(Cl)Cl)c1ccco1 (stereo not given)	i	i	i	-5.83*	i	59.6%*	i	i	i
O=C(NCCNC(=O)c1cnccn1)c1cccc(Cl)c1	i	i	i	i	i	.	.	.	.
O=C(O)c1cc(S(=O)(=O)N2CCN(C(=O)c3ccco3)CC2)c(Cl)cc1Cl	i	i	i	i	i	.	.	.	.
O=C1NC(=S)S/C1=C/c1ccc(N2CCOCC2)o1	i	i	i	i	i	.	.	.	.
Cc1ccc(C(=O)OCc2nnc(-c3ccccc3)o2)cc1S(=O)(=O)N1CCOCC1	i	i	i	-4.59*	i	82.8%*	i	i	i
CCn1nnc2cc(C(=O)Nc3cc(OC)cc(OC)c3)ccc21	i	i	i	-8.75*	i	i	i	i	i
CNC[C@@H](Cc1ccccc1)NC[C@@H](CC1CCCCC1)NCCCc1ccccc1	i	i	i	i	i	.	.	.	.
CCN1C(=O)[C@H]2[C@@H](c3ccc(-c4cc(C(C)=O)cs4)cc3)N3CCCC[C@@]3(C(=O)OC)[C@H]2C1=O	i	.	.	i	i	.	.	.	.
COC(=O)c1c(NC(=O)CSc2ccccc2N)sc(C)c1C	i	i	i	-4.68*	i	i	i	i	i
CC(C(=O)O)N(C(=O)c1ccccc1)c1ccc(F)cc1 (stereo not given)	i	i	i	-5.48*	i	81.2%*	i	i	i
O=C(NCCN1CCOCC1)c1ccc2c(c1)ncn2C1CCCCC1	i	i	i	-6.84*	i	i	i	i	i
Nc1ncc2c(n1)-c1ccccc1CC2	i	i	i	-4.82*	i	i	i	i	i
CCc1cccc2c1NC(=O)C2(O)CC(=O)c1cccs1 (stereo not given)	i	i	i	i	i	.	.	.	.
CCCNC(=O)N1CCC(C(=O)c2cccc(F)c2)CC1	i	i	i	-4.86*	i	i	i	i	i
O=C(c1ccc(Cl)nc1)c1cccs1	i	i	i	i	i	.	.	.	.
SMILES	MrgX1 PAM	RGS4 act	RGS4 block	MrgX1 antagonist	MrgX1 ag	MrgX1 antag conf	HEK293 Ca flux	HEK293 Ca counter	HEK293 Ca cntr2
Cc1ccc(NC(=O)c2ccccc2)cc1	i	i	i	-4.71*	i	i	i	i	i
Cc1ccc(C(=O)NCc2ccco2)cc1	i	i	i	-5.32*	i	i	i	i	i
CC(C)Sc1nc2c(c(=O)n1C)SC(C)C2 (stereo not given)	i	i	i	-6.94*	i	i	i	i	i
CC1CCC(C(C)C)C(OP(=O)(c2ccccc2)C(O)c2ccncc2)C1 (stereo not given)	i	i	i	i	i	.	.	.	.
Cc1ccc(C(=O)NC2CC3CCC(C2)N3Cc2ccco2)cc1 (stereo not given)	i	i	i	-7.81*	i	i	i	i	i
OC12CC3C[C@H](C1)C(N1CCOCC1)[C@@H](C3)C2 (stereo not given in full)	i	i	i	i	i	.	.	.	.
CC(=O)OCCn1c(C)[n+](CCOC(C)=O)c2cc(Cl)c(Cl)cc21	i	i	i	i	i	.	.	.	.
CN(c1ccccc1)S(=O)(=O)c1cccc(C(=O)NCCCN2CCCC2=O)c1	i	i	i	i	i	.	.	.	.
COc1cc(C(=O)Nc2cc3c4c(c2)CC(=O)N4CCC3)cc(OC)c1OC	i	i	i	i	i	.	.	.	.
CCCOc1ccc(C(=O)OCCN2CCCCC2)c(O)c1	i	i	i	i	i	.	.	.	.
Cc1cc(C(=O)Nc2ccccc2C(=O)O)c(C)o1	i	i	i	i	i	.	.	.	.
CCN(Cc1ccc(O)cc1)CC1CCCN(CCc2cccc(F)c2)C1 (stereo not given)	i	i	i	i	i	.	.	.	.
O=C(O)c1ccc2c(c1)OCCCO2	i	i	i	i	i	.	.	.	.
